Measurements: PubChem BioAssay
Results filed as inconclusive are left out.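 Rule for the calls, unless noted: active = viability increase at or above a cutoff of the median across tested compounds plus 3 SD (cut at about 8.5% in these data, passing the limit was not always enough); inconclusive = some gains above the cutoff, reason not given; inactive = the rest.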

Tests used:
[1] = S. cerevisiae growth inhibition in permissive medium (OD615), pilot counter-assay for S. cerevisiae lifespan shortening project, permissive growth control (AID 705;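 active = growth inhibition above 25% in both replicates, a cutoff set 3 SD above the mean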); conditions: OD615, 24 h, at 10 µM, active compounds read high
Outline: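 System: S. cerevisiae with engineered DeaD lifespan system / Measured by: absorbance (optical density) at 615 nm / Read-out: reduction in yeast growth (OD615) / Times: 4 h cell pre-growth, 24 h exposure at 30 °C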

[2] = S. cerevisiae growth inhibition in restrictive medium, OD615, pilot screen, restrictive growth control, yeast lifespan reduction project (AID 706;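 active = growth inhibition above a set limit, 3 SD over mean compound inhibition, in both replicates, cut at about 43% in these data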;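 note: modified DeaD lifespan yeast strain shifted to restrictive glucose medium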); conditions: OD615, 48 h, at 10 µM, active compounds read high
Outline: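 System: Engineered S. cerevisiae DeaD strain | Buffer or medium: Glucose-based CSMM-D restrictive medium | Schedule: 4 h pre-incubation, 48 h exposure at 30 °C | Technique: Optical density at 615 nm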

[3] = doxorubicin toxicity protection in MRP-1 cells – H69AR cells, CellTiter-Glo, duplicate, MRP-1 activator project, pilot screen (AID 807); conditions: H69AR viability with doxorubicin, CellTiter-Glo luminescence; at 10 µM; active compounds read high;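 note: compound pretreatment 18-22 h then 72 h combined with doxorubicin; 0% = doxorubicin alone and 100% = vehicle without doxorubicin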
[4] = viability of HCT116 without oncogenic beta-catenin – human colon tumor cells, pilot screen (AID 823;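 active = cell viability at or below a set limit in both duplicate runs, the limit being the all-compound median minus 4 SD, cut at about 23% in these data, passing the limit was not always enough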;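 note: 0% = wells killed by 20 µM Hyamine and 100% = untreated DMSO cell wells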); conditions: HCT116 beta-catenin knockout viability, CellTiter-Glo, 60 h; at 10 µM; active compounds read low
[5] = viability of PTEN-null HCT116 cells – cell-based, HCT116 clonal line, CellTiter-Glo, pilot screen (AID 824;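 active = viability at or below 27.92% in each of two runs, the all-compound median minus 4 SD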;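 note: 0% = 20 µM Hyamine control and 100% = vehicle cell control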); conditions: HCT116 PTEN-deleted viability, 60 h, at 10 µM, active compounds read low
[6] = RAM pathway blockade in budding yeast – dse1pr::URA3 reporter, 5-FOA selection, pilot screen (AID 869;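 active = inhibition over a set limit, the all-compound mean plus 3 SD, in both replicate runs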;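 note: 0% = DMSO wells with no growth and 100% = 10 µM 1-NA-PP1 with full growth; RAM network block rescues cells from 5-FOA so hits raise OD615 growth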); conditions: S. cerevisiae dse1pr::URA3 5-FOA growth, OD615, 2 d; at 10 µM; active compounds read high; strain carries analog-sensitive mutant Cbk1 kinase
[7] = RAM signaling pathway blockade in yeast – S. cerevisiae, Pdr1DBD-CYC8 efflux-inhibited sensitized strain, primary screen (AID 1298;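 active = RAM network inhibition above 8.4% in each of two replicates, 3 SD over the compound average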;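 note: 0% = DMSO untreated cells without growth and 100% = 10 µM 1-NA-PP1 full growth; higher means more yeast growth rescued from 5-FOA killing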); conditions: S. cerevisiae cbk1-as DSE1-URA3 strain, 5-FOA growth OD615, 2 d; at 50 µM; active compounds read high

Cc1cccc(NC(=O)C2CCCN(S(=O)(=O)c3cccc4cccnc34)C2)c1 (configuration not stated)
inactive: growth inhibition [1] -13.1% | growth inhibition [2] -9.72% | viability increase [3] -1.92% | viability [4] 87.2% | viability [5] 74.6% | inhibition [6] 2.15% | RAM network inhibition [7] 3.91%

Cc1n[nH]c(C)c1S(=O)(=O)N(CC(=O)NC1CCCC1)c1ccc(C(C)C)cc1
inactive: growth inhibition [1] -7.41% | growth inhibition [2] 9.02% | viability increase [3] -3.3% | viability [4] 80.3% | viability [5] 76.9% | inhibition [6] 0.63% | RAM network inhibition [7] 3.37%

O=C(CC(c1ccccc1)c1ccccc1)Nc1ncn[nH]1
inactive: growth inhibition [1] -5.6% | growth inhibition [2] 9.86% | viability increase [3] 4.51% | viability [4] 100% | viability [5] 90.1% | inhibition [6] -0.035% | RAM network inhibition [7] 3.78%

Cc1noc(/C=C/N(C)C)c1S(=O)(=O)N1CCN(c2ccccc2)CC1
inactive: growth inhibition [1] -14.8% | growth inhibition [2] -3.67% | viability increase [3] -2.94% | viability [4] 95.9% | viability [5] 90.8% | inhibition [6] 2.37% | RAM network inhibition [7] 7.31%

Cc1ccc(-n2ncc3c(=O)[nH]c(SCC(=O)N4CCC(C)CC4)nc32)cc1C
inactive: growth inhibition [1] -0.265% | growth inhibition [2] -3.58% | viability increase [3] -5.08% | viability [4] 89% | viability [5] 85.3% | inhibition [6] 1.89% | RAM network inhibition [7] 2.86%

C=CCOc1cccc(C2C(C(=O)c3ccco3)=C(O)C(=O)N2CCN2CCOCC2)c1 (configuration not stated)
inactive: growth inhibition [1] -9.71% | growth inhibition [2] -10.5% | viability increase [3] -2.85% | viability [4] 94.1% | viability [5] 93.2% | inhibition [6] 0.795% | RAM network inhibition [7] -0.11%

Nc1ccccc1-c1nnc(SCc2ccccc2F)[nH]c1=O
inactive: growth inhibition [1] -8.6% | growth inhibition [2] 6.34% | viability increase [3] 2.02% | viability [4] 95.9% | viability [5] 89.9% | inhibition [6] 0.695% | RAM network inhibition [7] 4.24%

COc1cccc(N(CC(=O)Nc2cccc(F)c2)S(C)(=O)=O)c1
inactive: growth inhibition [1] -5.09% | growth inhibition [2] -12.3% | viability increase [3] -1.38% | viability [4] 91.1% | viability [5] 97.5% | inhibition [6] 0.965% | RAM network inhibition [7] 3.51%

CCNc1nc2c(c(=O)[nH]c(=O)n2C)n1Cc1ccc(F)cc1
inactive: growth inhibition [1] -8.34% | growth inhibition [2] -8.31% | viability increase [3] -3.05% | viability [4] 99% | viability [5] 85.2% | inhibition [6] 0.035% | RAM network inhibition [7] 4.88%

CCOC(=O)c1[nH]c2c(c1C)C(=O)CC(c1ccc(N(C)C)cc1)C2 (configuration not stated)
inactive: growth inhibition [1] -3.69% | growth inhibition [2] -0.995% | viability increase [3] -3.6% | viability [4] 77% | viability [5] 71.7% | inhibition [6] 2.3% | RAM network inhibition [7] 1.32%

Cc1c(Nc2nc3ccccc3nc2N2CCN(c3ccccc3)CC2)c(=O)n(-c2ccccc2)n1C
inactive: growth inhibition [1] -2.84% | growth inhibition [2] -9.73% | viability increase [3] -4.8% | viability [4] 69% | viability [5] 70.6% | inhibition [6] 0.73% | RAM network inhibition [7] 5.41%

c1nc(N2CCCCC2)c2[nH]cnc2n1
inactive: growth inhibition [1] -2.33% | growth inhibition [2] -9.23% | viability increase [3] -5.39% | viability [4] 113% | viability [5] 102% | inhibition [6] 1.4% | RAM network inhibition [7] 2.24%

O=C(Nc1ccc2nc3n(c(=O)c2c1)CCCCC3)c1ccccn1
inactive: growth inhibition [1] -2.29% | growth inhibition [2] 2.34% | viability increase [3] 1.28% | viability [4] 102% | viability [5] 107% | inhibition [6] 0.8% | RAM network inhibition [7] -2.05%

CCOCCn1c(N(C)Cc2ccccc2)nc2c1c(=O)[nH]c(=O)n2C
inactive: growth inhibition [1] -10.9% | growth inhibition [2] -6.11% | viability increase [3] 0.04% | viability [4] 101% | viability [5] 95.6% | inhibition [6] 0.985% | RAM network inhibition [7] 5.77%

Cc1c(C(=O)NCc2ccc3c(c2)OCO3)sc2nc(-c3ccccc3)cn12
inactive: growth inhibition [1] 5.98% | growth inhibition [2] -4.12% | viability increase [3] -0.35% | viability [4] 111% | viability [5] 103% | inhibition [6] 3.05% | RAM network inhibition [7] 6.39%

Cc1sc2ncn(CC(=O)NCc3ccccn3)c(=O)c2c1S(=O)(=O)N1CCOCC1
inactive: growth inhibition [1] -11.7% | growth inhibition [2] -5.54% | viability increase [3] 1.3% | viability [4] 101% | viability [5] 99.5% | inhibition [6] 0.485% | RAM network inhibition [7] 3.01%

Cc1cnc(C(=O)OCC(=O)Nc2cc(Cl)cc(Cl)c2)cn1
inactive: growth inhibition [1] -14.2% | growth inhibition [2] -9.38% | viability increase [3] -5.97% | viability [4] 96.7% | viability [5] 88.5% | inhibition [6] 1.13% | RAM network inhibition [7] 5.88%

O=S(=O)(c1ccc(Br)cc1)N1CCN(c2cc(-c3ccccc3)nc3ncnn23)CC1
inactive: growth inhibition [1] -4.71% | growth inhibition [2] -15.6% | viability increase [3] -5.82% | viability [4] 61.9% | viability [5] 71.9% | inhibition [6] 2.37% | RAM network inhibition [7] 2.33%

CCC(=O)Nc1nc2c(OC)ccc(OC)c2s1
inactive: growth inhibition [1] -2.06% | growth inhibition [2] 0.075% | viability increase [3] -2.87% | viability [4] 97.5% | viability [5] 94.5% | inhibition [6] 1.07% | RAM network inhibition [7] 2.34%

COCCn1c(SCCN2CCOCC2)nc2c1c(=O)[nH]c(=O)n2C
inactive: growth inhibition [1] -0.205% | growth inhibition [2] -4.84% | viability increase [3] 0.95% | viability [4] 104% | viability [5] 101% | inhibition [6] 1.45% | RAM network inhibition [7] 5.47%

COc1ccc(NC(=O)CSc2nnc(-c3ccccn3)n2N)cc1
inactive: growth inhibition [1] -5.41% | growth inhibition [2] 13.7% | viability increase [3] -0.74% | viability [4] 101% | viability [5] 97.3% | inhibition [6] 0.535% | RAM network inhibition [7] 4.82%

CCC1Oc2ccc(C)cc2N(CC(=O)NCCc2ccc(OC)c(OC)c2)C1=O (configuration not stated)
inactive: growth inhibition [1] -6.91% | growth inhibition [2] 3.82% | viability increase [3] -0.77% | viability [4] 95.2% | viability [5] 92.4% | inhibition [6] 1.23% | RAM network inhibition [7] -0.46%

Cc1ccc(N2CC(c3nc4ccccc4[nH]3)CC2=O)c(C)c1 (configuration not stated)
inactive: growth inhibition [1] -14.1% | growth inhibition [2] -17% | viability increase [3] 0.06% | viability [4] 107% | viability [5] 94.4% | inhibition [6] 1.45% | RAM network inhibition [7] 0.01%

[O-]/[N+](=C\c1ccncc1)c1ccc(Br)cc1
inactive: growth inhibition [1] -15% | growth inhibition [2] -19.9% | viability increase [3] -4.14% | viability [4] 83.7% | viability [5] 87.9% | inhibition [6] 2.81% | RAM network inhibition [7] 6.02%

COc1ccc(S(=O)(=O)N2Cc3ccccc3CC2C(=O)O)cc1OC (configuration not stated)
inactive: growth inhibition [1] 6.5% | growth inhibition [2] 3.09% | viability increase [3] 0.39% | viability [4] 104% | viability [5] 96.1% | inhibition [6] 1.33% | RAM network inhibition [7] 5.1%

Cc1cc(N2CCOCC2)cc(C)[n+]1[O-]
inactive: growth inhibition [1] -2.4% | growth inhibition [2] -2.99% | viability increase [3] -1.54% | viability [4] 89.5% | viability [5] 93.2% | inhibition [6] -0.115% | RAM network inhibition [7] 1.76%

CCCc1ccc(-c2ccc(C(=O)O)cc2)nc1
inactive: growth inhibition [1] 8.77% | growth inhibition [2] 5.22% | viability increase [3] -3.24% | viability [4] 101% | viability [5] 95.9% | inhibition [6] -0.425% | RAM network inhibition [7] -2.78%

Cc1ccc(-c2nc(CS(=O)CC(=O)NC3CCCC3)c(C)o2)cc1 (configuration not stated)
inactive: growth inhibition [1] 5.52% | growth inhibition [2] 2.53% | viability increase [3] -4.16% | viability [4] 92.9% | viability [5] 91.4% | inhibition [6] 1.08% | RAM network inhibition [7] 5.29%

CCN(CC)c1ccc(C=Nc2ccc(C#N)cc2)c(O)c1
inactive: growth inhibition [1] -18.8% | growth inhibition [2] -19.5% | viability increase [3] -0.93% | viability [4] 99.4% | viability [5] 96.3% | inhibition [6] 1.43% | RAM network inhibition [7] 5.13%

COC(=O)C(C(=O)OC)C(C(C)C)C(C(=O)OC)C(=O)OC
inactive: growth inhibition [1] -8.23% | growth inhibition [2] -9.04% | viability increase [3] -1.49% | viability [4] 101% | viability [5] 98.2% | inhibition [6] 1.07% | RAM network inhibition [7] 3.68%

O=S(=O)(NCc1csc(-c2cccnc2)n1)c1cccs1
inactive: growth inhibition [1] 5.38% | growth inhibition [2] -1.74% | viability increase [3] -0.79% | viability [4] 98% | viability [5] 90% | inhibition [6] 1.69% | RAM network inhibition [7] 1.3%

Cc1ccnc(SCC(=O)O)n1
inactive: growth inhibition [1] -0.18% | growth inhibition [2] -10.8% | viability increase [3] -1.15% | viability [4] 101% | viability [5] 101% | inhibition [6] 1.29% | RAM network inhibition [7] 1.08%

CCOCCCNC(=O)Cn1nc(-c2ccccc2)ccc1=O
inactive: growth inhibition [1] -19.8% | growth inhibition [2] -7.81% | viability increase [3] 1.86% | viability [4] 105% | viability [5] 91.7% | inhibition [6] 0.165% | RAM network inhibition [7] -0.58%

O=C1Nc2ccc(S(=O)(=O)N3CCCCCC3)c3cccc1c23
inactive: growth inhibition [1] -0.465% | growth inhibition [2] -4.72% | viability increase [3] -2.03% | viability [4] 95.2% | viability [5] 86.2% | inhibition [6] 1.57% | RAM network inhibition [7] 0.81%

O=C(Cn1cc2c(n1)CCCCC2)Nc1ccc(F)cc1F
inactive: growth inhibition [1] -4.89% | growth inhibition [2] 4.12% | viability increase [3] 0.49% | viability [4] 104% | viability [5] 97% | inhibition [6] 0.55% | RAM network inhibition [7] 2.75%

O=C(Nc1ccc(S(=O)(=O)N2CCCC2)cc1)C1COc2ccccc2O1 (configuration not stated)
inactive: growth inhibition [1] -10.9% | growth inhibition [2] -15.6% | viability increase [3] 0.84% | viability [4] 97.8% | viability [5] 83% | inhibition [6] 1.24% | RAM network inhibition [7] 5.44%
